Hits are enriched below; roughly 3.8% of the tested compounds scored in any of these assays.
Beta apoptosis: beta cell apoptosis inhibition. protection from apoptosis, % (no concentration beside the values). INS-1E cytokine-induced death, ATP luminescence, 48 h; percent of positive-control rescue, neutral wells zero. AID 435005. 0.8% of 300,000 active;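 active means Every replicate reaches about 75%, or at least half do and their mean reaches it too, limit read from the data; inconclusive means At least half of replicates reach the limit but their mean does not; inactive means Under half of replicates reach the limit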;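 further: 0% = cytokine-treated negative control wells and 100% = positive control rescue; higher means more ATP so stronger rescue from cytokine killing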
MC4R barr agon: agonists of human melanocortin 4 receptor (MC4R) beta-arrestin; P32245; U2OS MC4R beta-arrestin complementation, luminescence; percent of melanotan II response, DMSO zero; activation, % at 8.9 µM; 0.98% of 360,000 active; AID 540308;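 active means activation above a per-plate cutoff, the mean activation of sample wells on that plate plus 3 SD, cut at about 8% in these data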
Target sequence (P32245 whole entry, looked up): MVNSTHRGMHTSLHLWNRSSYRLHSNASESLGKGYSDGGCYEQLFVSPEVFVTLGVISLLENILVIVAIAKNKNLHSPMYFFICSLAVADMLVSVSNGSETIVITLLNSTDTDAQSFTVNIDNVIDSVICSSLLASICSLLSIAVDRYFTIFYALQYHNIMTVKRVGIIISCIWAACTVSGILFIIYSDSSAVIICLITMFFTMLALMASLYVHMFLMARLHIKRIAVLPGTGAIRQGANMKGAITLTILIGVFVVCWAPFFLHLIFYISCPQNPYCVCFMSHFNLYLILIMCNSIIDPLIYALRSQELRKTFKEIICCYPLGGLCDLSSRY
MC4R antagonist: antagonists of human melanocortin 4 receptor (MC4R) | MC4R-expressing cells, MTII-stimulated cAMP, LANCE TR-FRET | P32245 | 0.48% of 360,000 active | inhibition, % at 6.5 µM;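 active means inhibition above its plate's cutoff, the mean of tested wells on that plate plus 3 SD, cut at about 29% in these data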;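 further: 0% = Melanotan II alone and 100% = Melanotan II plus saturating MCL0020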
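system = U2OS cells with stable human MC4R expression | also added = Melanotan II challenge after compound preincubation | dosing = one concentration, 6.5 µM nominal | incubation = compound 30 min, challenge 1 h, detection 1 h | measured by = TR-FRET with Eu-cAMP and labeled anti-cAMP, 671 nm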
CSC inhib: blocks cancer stem cells | cancer stem cell-like cells viability, luminescence | inhibition, % at 7.5 µM | 1.1% of 300,000 active | AID 2717; in the data active means inhibition above about 75%; inconclusive means no clear call, values can overlap the other calls; tested in HMLE shEcad cells
ANO1 activ: activators or potentiators of mouse TMEM16A chloride channel. Q8BHY3. HEK293 TMEM16A/YFP-H148Q/I152L, iodide quench fluorescence; hits give low values. B-score at 10 µM. 0.3% of 340,000 active. AID 623877;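 active means fluorescence-ratio B-score plate-corrected deviation score at least 3 library SD below zero, with starting fluorescence score within 5 deviations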;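 further: channel opened by trigger with iodide after compound preincubation; score built on the fluorescence ratio of max minus min over baseline; more negative score means more quench and so TMEM16A activation or potentiation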
ANO1 block: inhibitors of mouse TMEM16A calcium-activated chloride channel; HEK293 TMEM16A/YFP iodide influx fluorescence, ionomycin; normalized B-score (activity score, 25-100; higher = stronger inhibition) at 10 µM; AID 588511; 1.2% of 310,000 active;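 active means ratio plate-corrected score three or more library SD toward inhibition, starting fluorescence score within five deviations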;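 further: score derived from kinetic fluorescence span divided by baseline fluorescence per well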
TMEM16A reconf: TMEM16A (mouse) chloride channel inhibition, re-confirmation; inhibition, % at 10 µM; shares compounds with ANO1 block; 39% of 2,300 active; HEK293 TMEM16A/YFP-H148Q, iodide quench fluorescence; ionomycin added to raise cell calcium; AID 652189;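 active means mean duplicate percent inhibition, scaled so buffer wells are 0 and the reference blocker 100, over three buffer SD above buffer mean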
HEK293 Ca mobil: calcium mobilization counter-screen hit for TMEM16A inhibitor series; 2% of 2,300 active; TMEM16A/YFP HEK293, Fluo4 calcium mobilization; shares compounds with ANO1 block; calcium response (% of ionomycin), % at 10 µM;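 active means duplicate-averaged calcium signal over 20% of the ionomycin maximum, relative to buffer baseline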;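 further: each well's signal is peak minus trough fluorescence divided by its pre-addition baseline; 0% = buffer wells and 100% = ionomycin wells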
Parental YFP cnt: counter-screen for TMEM16A inhibitors: effect in parental YFP-HEK293 cells | shares compounds with ANO1 block | iodide YFP quench, ionomycin | YFP ratio F(max-min)/F0 at 10 µM | 2,300 tested, under 10 active | AID 652233;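 active means yellow fluorescent protein signal ratio exceeding the buffer control mean by over 5 SD of those controls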;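 further: ratio is mean of duplicate wells from kinetic YFP trace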
ClC-1 rat inh: blocks the rat ClC-1 voltage-dependent chloride channel. CHO ClC-1-YFP, iodide influx fluorescence quench; iodide control reads 0, buffer control 100. ratio percent, % at 10 µM. shares compounds with ANO1 block. 2,300 tested, under 10 active;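 active means duplicate-mean ratio percent above the mean of iodide-only control wells, which defines zero, plus 5 of their SD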;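 further: higher percent means stronger block of ClC-1 iodide influx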
Starred values were filed as active, the others as inactive; i = inactive; ? = inconclusive; / = no result shown.

SMILES	Beta apoptosis	MC4R barr agon	MC4R antagonist	CSC inhib	ANO1 activ	ANO1 block	TMEM16A reconf	HEK293 Ca mobil	Parental YFP cnt	ClC-1 rat inh
Cc1cc(C)c2nc(SC(C)C#N)cc(C)c2c1 (centres undefined)	-2	-1	0	-25	i	100*	i	i	-1.1	0
CCOc1ccccc1NC(=O)Nc1c(C)n(-c2ccccc2)c(=O)n1C	-9	0	5	0	i	100*	i	i	-0.81	-1
CC1CC(c2ccccc2)n2nc(N3C(=O)c4ccccc4C3=O)nc2N1 (centres undefined)	-5	-1	13	-1	i	25*	i	i	-1.2	-14
CC(C)(C)C(=O)COC(=O)CCc1nc2ccccc2[nH]c1=O	-3	1	-4	1	i	25*	i	i	-0.83	-4
COc1ccc(NC(=O)COC(=O)CCNC(=O)c2ccco2)cc1Cl	-4	0	-1	-6	i	/	/	/	/	/
O=S(=O)(c1ccccc1Cl)N1CCCC1c1nc(-c2ccccc2Cl)no1 (centres undefined)	3	0	9	-4	i	100*	18%*	i	-1.1	-14
COc1ccccc1NC(=O)C(C)OC(=O)C1CCC(C(C)(C)C)CC1 (centres undefined)	6	2	4	21	i	100*	i	i	-0.93	-4
CCC(Oc1ccccc1)C(=O)Nc1nc2c(s1)C(=O)CC(C)(C)C2 (centres undefined)	/	-2	5	5	i	i	/	/	/	/
C[C@@H]1CN([C@@H](C)CO)C(=O)c2cc(Br)cnc2O[C@H]1CN(C)C(=O)C1CC1	/	0	10	/	/	/	/	/	/	/
COc1ccc(NC(=O)c2csc(Cc3ccc(Cl)cc3)n2)cc1	-4	-4	-3	-10	i	100*	i	i	-0.91	-4
CCCCOc1ccc(C(=O)N2CCNC(=O)C2)cc1	-8	1	1	/	i	i	/	/	/	/
Cc1ccc(SC[C@H](C)CN2CC[C@H](C(C)(C)C)CCC2=O)cc1	1	3	3	76*	i	100*	38%*	i	-0.89	0
CC1CN(CC(=O)Nc2nc3ccccc3s2)CC(C)O1 (centres undefined)	4	1	2	-7	i	i	/	/	/	/
CC1(C)OC2OC(C(=O)N/N=C/c3ccccc3F)C3OC(C)(C)OC3C2O1 (centres undefined)	2	-2	24	2	i	i	/	/	/	/
COc1ccccc1-c1coc2cc(OCC(=O)OCc3ccccc3)ccc2c1=O	-2	-3	24	5	i	i	/	/	/	/
O=C(CSc1nccc(=O)[nH]1)NC1CCCCCCC1	-1	-2	0	-14	i	/	/	/	/	/
CN(C)c1ccc(N=C/C=C2\N(C)c3ccccc3C2(C)C)cc1	12	2	-10	-13	i	i	i	i	-0.52	46
Fc1cccc(Cl)c1-c1nnc2ccc3ccccc3n12	101*	-2	-49	-6	i	25*	i	i	-0.9	-10
Cc1cc(OCC(=O)Nc2ccc(Br)cc2)cc2c1C(=O)CC(C)(C)O2	-2	3	4	3	i	100*	22%*	i	-0.78	-24
C=CCn1c(SCC(=O)Nc2cccc(S(N)(=O)=O)c2)nc2sc(C)c(C)c2c1=O	9	0	-15	18	i	/	/	/	/	/

Compound activity from PubChem.
